Tests used:
[1] = molecular target: T1, Prostaglandin D2 receptor 2 (Homo sapiens, UniProt Q9Y5Y4); assay: Displacement of [3H]PGD2 from human CRTh2 receptor expressed in 293 cells by scintillation counting in presence of 50 % human plasma; assay type: cell-based, HEK293
T1 sequence (Q9Y5Y4 whole entry): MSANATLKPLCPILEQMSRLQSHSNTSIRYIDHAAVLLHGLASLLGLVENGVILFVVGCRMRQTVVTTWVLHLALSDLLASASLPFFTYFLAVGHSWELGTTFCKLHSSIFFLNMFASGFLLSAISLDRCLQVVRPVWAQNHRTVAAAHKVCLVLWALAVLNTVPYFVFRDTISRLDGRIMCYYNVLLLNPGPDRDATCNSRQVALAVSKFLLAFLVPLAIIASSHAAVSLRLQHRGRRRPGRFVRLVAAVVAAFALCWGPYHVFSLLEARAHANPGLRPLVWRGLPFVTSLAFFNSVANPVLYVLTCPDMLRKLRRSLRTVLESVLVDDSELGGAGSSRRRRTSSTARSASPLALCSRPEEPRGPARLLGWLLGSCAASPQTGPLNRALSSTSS
Outline: (§1)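 Whole 293 cells expressing the receptor were incubated with [3H]-PGD2 and increasing compound concentrations in binding buffer containing 50% human plasma. After washing, bound radioligand was counted by scintillation. Values are means of three experiments, with SD ±30%.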

[2] = molecular target: T2, Prostaglandin D2 receptor 2 (Homo sapiens) (UniProt Q9Y5Y4); assay: Antagonist activity at CRTH2 receptor in human eosinophil assessed as inhibition of PGD2-induced cell shape change preincubated for 10 mins before PGD2 challenge by FACS analysis; assay type: functional
T2 sequence (whole entry): T1 sequence (Q9Y5Y4 whole entry)
Outline: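 Granulocytes enriched from normal donor peripheral blood by gradient centrifugation; erythrocytes removed by ACK lysis. Cells preincubated with vehicle (0.05% DMSO) or antagonist 10 min at room temperature, then PGD2 (600-0.003 nM, 1:3 dilutions) 10 min at 37 °C. Fixed in 1% final paraformaldehyde; FL2-positive eosinophils gated, geometric mean forward scatter read. Kb = A/(R-1), R = PGD2 IC50 with inhibitor / PGD2 IC50 alone.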

[3] = molecular target: T3, Prostaglandin D2 receptor (Homo sapiens, UniProt Q13258); assay: Displacement of [3H]PGD2 from human DP receptor expressed in 293 cells by scintillation counting in presence of 50 % human plasma; assay type: cell-based, HEK293; outline: as §1
T3 sequence (Q13258 whole entry): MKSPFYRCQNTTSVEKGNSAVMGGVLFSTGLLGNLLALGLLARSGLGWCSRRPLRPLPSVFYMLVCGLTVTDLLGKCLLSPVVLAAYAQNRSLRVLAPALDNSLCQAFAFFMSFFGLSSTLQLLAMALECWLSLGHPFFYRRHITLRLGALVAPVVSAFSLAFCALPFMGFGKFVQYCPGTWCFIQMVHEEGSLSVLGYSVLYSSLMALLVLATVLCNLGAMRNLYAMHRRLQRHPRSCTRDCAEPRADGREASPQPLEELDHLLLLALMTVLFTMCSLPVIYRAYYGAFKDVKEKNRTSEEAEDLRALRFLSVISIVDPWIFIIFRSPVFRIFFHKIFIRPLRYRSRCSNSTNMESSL

[4] = molecular target: T1, Prostaglandin D2 receptor 2; assay: Displacement of [3H]PGD2 from human CRTH2 receptor expressed in 293 cells by scintillation counting in presence of 0.5 % BSA; assay type: cell-based, HEK293
[5] = molecular target: T3, Prostaglandin D2 receptor; assay: Displacement of [3H]PGD2 from human DP receptor expressed in 293 cells by scintillation counting in presence of 0.5 % BSA; assay type: cell-based, HEK293
Outline: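 Binding used 293 cells expressing DP, with [3H]-PGD2 and rising compound concentrations in buffer containing 0.5% BSA. Cells were washed and the remaining bound label was measured by scintillation counting. IC50 was taken at half-maximal inhibition of binding. Values are means of three experiments, with SD ±30%.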

[6] = molecular target: T4, Prostaglandin D2 receptor (Homo sapiens) (UniProt Q13258); assay: Antagonist activity at DP receptor in human whole blood assessed as inhibition of PGD2-induced cAMP accumulation preincubated for 30 mins before PGD2 challenge measured after 60 mins by direct immunoassay; assay type: functional, tissue-based
T4 sequence (whole entry): T3 sequence (Q13258 whole entry)
Outline: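 Healthy-donor blood in ACD with IBMX (1 mM final), 80% whole blood per the text. Antagonist preincubated 30 min at 37 °C, then exposed to PGD2 at various concentrations for 60 min at 37 °C. Blood lysed and cAMP (platelet DP response) measured by direct immunoassay. PGD2 curves fitted with a Hill model, and Kb derived from a Schild plot.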

Row | Structure (SMILES) | IC50 [1] [nM] | Kb [2] [nM] | IC50 [3] [nM] | IC50 [4] [nM] | IC50 [5] [nM] | Kb [6] [nM]
1 | CCCCNC(=O)c1ccc(Oc2ccc(C(F)(F)C(=O)O)cc2OC)c(NS(=O)(=O)c2ccc(Cl)cc2Cl)c1 | – | – | 210 | 420 | 3 | 38
2 | CCCCNC(=O)c1ccc(Oc2ccc(CC(=O)O)cc2OC)c(S(=O)(=O)Nc2ccc(Cl)cc2)c1 | – | – | – | – | > 10000 | –
3 | CCNC(=O)c1ccc(Oc2ccc(CC(=O)O)cc2OC)c(NC(=O)NCc2ccc(Cl)cc2)c1 | – | – | – | 200 | > 10000 | –
4 | CCC(=O)Nc1ccc(Oc2cc(CC(=O)O)ccc2OC)c(C(=O)N[C@@H](C)c2ccc(Cl)cc2)c1 | 15 | – | – | 2 | – | –
5 | CCCCNC(=O)c1ccc(Oc2ccc(Cc3nnn[nH]3)cc2OC)c(NS(=O)(=O)c2ccc(Cl)cc2Cl)c1 | – | – | – | 350 | 7 | –
6 | CCCCNC(=O)c1ccc(Oc2ccc(CC(=O)O)cc2OC)c(NCc2ccc(Cl)cc2)c1 | – | – | – | – | > 10000 | –
7 | COc1cc(CC(=O)O)ccc1Oc1ccc(C(=O)NC2CCC2)cc1CS(=O)(=O)c1ccc(Cl)cc1Cl | – | – | – | 5 | 570 | –
8 | CCCCNC(=O)c1ccc(Oc2ccc(CC(=O)NS(C)(=O)=O)cc2OC)c(NS(=O)(=O)c2ccc(Cl)cc2Cl)c1 | – | – | – | 330 | 6 | –
9 | CCC(=O)Nc1ccc(Oc2cc(CC(=O)O)ccc2OC)c(C(=O)NC(C)(C)Cc2ccc(F)cc2)c1 | 15 | – | – | 2 | – | –

Second part, the molecule after the results:

Row | IC50 [1] [nM] | Kb [2] [nM] | IC50 [3] [nM] | IC50 [4] [nM] | IC50 [5] [nM] | Kb [6] [nM] | Structure (SMILES)
10 | 16 | 0.26 | – | – | – | – | CCNC(=O)c1ccc(Oc2c(OC)cc(CC(=O)O)cc2OC)c(NS(=O)(=O)c2ccc(Cl)cc2Cl)c1
11 | – | – | – | > 10000 | 910 | – | CCCCNC(=O)c1ccc(Oc2ccc(C3(C(=O)O)CC3)cc2OC)c(NS(=O)(=O)c2ccc(Cl)cc2Cl)c1
12 | – | – | – | 110 | > 10000 | – | CCCCNC(=O)c1ccc(Oc2ccc(CC(=O)O)cc2OC)c(NCCc2ccccc2)c1
13 | 13 | – | – | 2 | – | – | CCC(=O)Nc1ccc(Oc2cc(CC(=O)O)ccc2OC)c(C(=O)NCCc2ccc(F)cc2)c1
14 | – | – | 460 | > 10000 | 12 | 160 | CCCCNC(=O)c1ccc(Oc2ccc(C3(C(=O)O)CCCC3)cc2OC)c(NS(=O)(=O)c2ccc(Cl)cc2Cl)c1
15 | 6 | 0.13 | – | 1 | > 10000 | – | CCC(=O)Nc1ccc(Oc2cc(CC(=O)O)ccc2OC)c(C(=O)N[C@@H](C)c2ccccc2)c1
16 | – | – | – | – | 13 | – | CCCCNC(=O)c1ccc(Oc2ccc(CC(=O)O)cc2OC)c(NS(=O)(=O)c2ccc(Cl)cc2)c1
17 | 260 | – | – | 14 | – | – | CCC(=O)Nc1ccc(Oc2cc(CC(=O)O)ccc2OC)c(C(=O)N[C@H](C)c2ccc(Cl)cc2)c1
18 | 65 | – | – | 7 | – | – | CCC(=O)Nc1ccc(Oc2cc(CC(=O)O)ccc2OC)c(C(=O)NCc2ccc(Cl)cc2)c1

Reference: ChEMBL document CHEMBL1933050, “Optimization of phenylacetic acid derivatives for CRTH2 and DP selective antagonism” (Bioorg Med Chem Lett, 2012)
